Experimental data from ChEMBL document CHEMBL5712080, “PRMT5 promotes cell proliferation by inhibiting BTG2 expression via the ERK signaling pathway in hepatocellular carcinoma” (Cancer Med, 2018).
Activity calls are given as the source filed them. The rule behind the calls is not given here.

Legend:
Huh-7 [1] = assay: Upregulation of BTG2 protein in PRMT5 knockdown human Huh-7 cells at 20 microM for 24 hrs by Western blot analysis; format: functional, cell-based
Summary of the method: (§1)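 Huh7 or SK-Hep1 cells stably carrying lentiviral shRNA against PRMT5, selected 2 weeks in puromycin (final 1 μg/mL), grown in DMEM/10% FBS at 37°C, 5% CO2. Cells pretreated 24 h with 20 μM PD184352 (ERK phosphorylation inhibitor). RIPA lysates run on 8–12% SDS-PAGE, PVDF, 5% milk block, primary antibody overnight at 4°C, HRP secondary, chemiluminescent detection. Histone 3 was the nuclear loading control.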

SK-HEP1 [2] = assay: Upregulation of BTG2 protein in PRMT5 knockdown human SK-HEP1 cells at 20 microM for 24 hrs by Western blot analysis; format: functional, cell-based; summary of the method: as §1
[3] = target: Protein arginine N-methyltransferase 5 (Homo sapiens) (UniProt O14744); assay: Inhibition of PRMT5 in human Huh-7 cells assessed as H4R3me2s protein level at 500 nM for 4 days by Western blot analysis; format: cell-based; details: time 4.0 day
[4] = target: Protein arginine N-methyltransferase 5 (Homo sapiens) (UniProt O14744); assay: Inhibition of PRMT5 in human SK-HEP1 cells assessed as H4R3me2s protein level at 500 nM for 4 days by Western blot analysis; format: cell-based; details: time 4.0 day
[5] = target: Protein arginine N-methyltransferase 5 (Homo sapiens) (UniProt O14744); assay: Inhibition of PRMT5 in human Huh-7 cells assessed as upregulation of BTG2 protein level at 500 nM for 4 days by Western blot analysis; format: cell-based; details: time 4.0 day
[6] = target: Protein arginine N-methyltransferase 5 (Homo sapiens) (UniProt O14744); assay: Inhibition of PRMT5 in human SK-HEP1 cells assessed as upregulation of BTG2 protein level at 500 nM for 4 days by Western blot analysis; format: cell-based; details: time 4.0 day
[7] = target: Protein arginine N-methyltransferase 5 (Homo sapiens) (UniProt O14744); assay: Inhibition of PRMT5 in human Huh-7 cells assessed as upregulation of ERK phosphorylation level at 500 nM for 4 days by Western blot analysis; format: cell-based; details: time 4.0 day
[8] = target: Protein arginine N-methyltransferase 5 (Homo sapiens) (UniProt O14744); assay: Inhibition of PRMT5 in human SK-HEP1 cells assessed as upregulation of ERK phosphorylation level at 500 nM for 4 days by Western blot analysis; format: cell-based; details: time 4.0 day
Huh-7 [9] = assay: Reversal of H4R3me2s level in human Huh-7 cells at 500 nM for 4 days in presence of PD184352 by Western blotting analysis; format: functional, cell-based; details: time 4.0 day
SK-HEP1 [10] = assay: Reversal of H4R3me2s level in human SK-HEP1 cells at 500 nM for 4 days in presence of PD184352 by Western blotting analysis; format: functional, cell-based; details: time 4.0 day
Huh-7 [11] = assay: Reversal of ERK phosphorylation level in human Huh-7 cells at 500 nM for 4 days in presence of PD184352 by Western blotting analysis; format: functional, cell-based; details: time 4.0 day
SK-HEP1 [12] = assay: Reversal of ERK phosphorylation level in human SK-HEP1 cells at 500 nM for 4 days in presence of PD184352 by Western blotting analysis; format: functional, cell-based; details: time 4.0 day
Huh-7 [13] = assay: Reversal of BTG2 protein level in human Huh-7 cells at 500 nM for 4 days in presence of PD184352 by Western blotting analysis; format: functional, cell-based; details: time 4.0 day
SK-HEP1 [14] = assay: Reversal of BTG2 protein level in human SK-HEP1 cells at 500 nM for 4 days in presence of PD184352 by Western blotting analysis; format: functional, cell-based; details: time 4.0 day

Chain of Protein arginine N-methyltransferase 5 (Homo sapiens) (O14744 whole entry): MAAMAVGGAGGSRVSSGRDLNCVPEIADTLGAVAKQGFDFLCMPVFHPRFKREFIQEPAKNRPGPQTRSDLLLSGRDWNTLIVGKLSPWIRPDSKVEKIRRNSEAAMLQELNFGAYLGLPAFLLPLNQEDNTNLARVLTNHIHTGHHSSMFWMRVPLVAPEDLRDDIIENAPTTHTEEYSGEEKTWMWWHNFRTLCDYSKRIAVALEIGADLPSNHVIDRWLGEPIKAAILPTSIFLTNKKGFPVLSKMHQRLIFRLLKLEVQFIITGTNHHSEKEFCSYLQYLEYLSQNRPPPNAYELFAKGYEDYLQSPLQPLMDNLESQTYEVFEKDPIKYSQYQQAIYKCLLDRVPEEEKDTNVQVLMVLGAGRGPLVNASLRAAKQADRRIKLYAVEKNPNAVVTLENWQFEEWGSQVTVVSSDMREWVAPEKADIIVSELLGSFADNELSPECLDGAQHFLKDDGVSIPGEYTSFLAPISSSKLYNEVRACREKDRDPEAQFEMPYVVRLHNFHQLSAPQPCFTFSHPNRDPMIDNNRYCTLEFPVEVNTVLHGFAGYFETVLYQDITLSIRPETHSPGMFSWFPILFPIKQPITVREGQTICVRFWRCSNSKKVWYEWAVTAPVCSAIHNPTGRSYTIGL

inhibition [3] | inhibition [4] | inhibition [5] | inhibition [6] | inhibition [7] | inhibition [8] | SMILES | Activity (Huh-7 [1]) | Activity (SK-HEP1 [2]) | Activity (Huh-7 [9]) | Activity (SK-HEP1 [10]) | Activity (Huh-7 [11]) | Activity (SK-HEP1 [12]) | Activity (Huh-7 [13]) | Activity (SK-HEP1 [14])
 |  |  |  |  |  | O=C(NOCC1CC1)c1ccc(F)c(F)c1Nc1ccc(I)cc1Cl | Active | Active |  |  |  |  |  | 
Active | Active | Active | Active | Active | Active | O=C(NC[C@H](O)CN1CCc2ccccc2C1)c1ccnc(NC2CCC2)c1 |  |  | Active | Active | Active | Active | Active | Active
